Results reported in ChEMBL document CHEMBL1123011, “Isoxazoles with antipicornavirus activity” (1985).
Values after ≈ are worked out from the molar mass of the structure shown. Active and inactive are the calls of the source. No cut-off for these calls is given here.

Tests used:
Enterovirus [1] = test: Effect on plaque production by Human Rhinovirus serotype 29 (seven most common serotypes); assay type: functional
Procedure, shortened: (§1)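 HeLa (Ohio) monolayers (day-old, 90%) were infected at about 80 pfu/well and adsorbed at least 1 h at 33 °C in 2% CO2. After 3 days at 33 °C they were fixed with formaldehyde and stained with crystal violet. MIC was the concentration giving 50% fewer plaques.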

Enterovirus [2] = test: Effect on plaque production by Human Rhinovirus serotype 18; assay type: functional; procedure, shortened: as §1
Poliovirus 3 = test: Minimum inhibitory concentration of compound in vitro against poliovirus-3; assay type: functional; settings: Enterovirus C
Echovirus E9 = test: Minimum inhibitory concentration of compound in vitro against echovirus-9; assay type: functional; settings: Enterovirus B
Procedure, shortened: (§2)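 Plaque reduction on day-old HeLa (Ohio) monolayers, about 80 pfu/well. Drug was serially diluted twofold from a 10 mg/mL Me2SO stock into an M-199/10% calf serum/agarose overlay, applied in duplicate after virus adsorption. Plaques were counted after 3 days in 2% CO2, following formaldehyde fixation and crystal violet staining. MIC was the concentration producing 50% plaque reduction.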

Enterovirus [3] = test: Effect on plaque production by Human Rhinovirus serotype 36; assay type: functional; procedure, shortened: as §1
rhinovirus A2 [4] = test: In vitro anti-picornavirus activity against Rhinovirus type-2.; assay type: functional; settings: Rhinovirus A
Procedure, shortened: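 HeLa (Ohio) monolayers (day-old, 90%) were infected at about 80 pfu/well and adsorbed at least 1 h at 33 °C in 2% CO2. After 3 days at 33 °C they were fixed with formaldehyde and stained with crystal violet.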

Mus musculus [5] = test: Effect of compound on Poliovirus induced paralysis and death in mice when administered orally with 31 mg/kg.; assay type: functional; settings: route oral
Procedure, shortened: (§3)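 ICR Buckberg mice (18–21 g) were infected intracerebrally with polio-2 (MEF strain). Compound was given orally bid at 31–250 mg/kg: 1 h before infection, 2 h after, then twice daily for 13 days. Placebo and nonmedicated groups served as controls, with 30 mice per group. Flaccid paralysis and death were scored and survivors counted when the test ended on day 20.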

Enterovirus [6] = test: Effect on plaque production by Human Rhinovirus serotype 5; assay type: functional; procedure, shortened: as §1
Mus musculus [7] = test: Effect of compound on number of survivors per 30 mice at placebo mg/kg; assay type: functional; procedure, shortened: as §3
Enterovirus [8] = test: Effect on plaque production by Human Rhinovirus serotype 89; assay type: functional; procedure, shortened: as §1
Mus musculus [9] = test: Effect of compound on number of survivors per 30 mice at dose 250 mg/kg; assay type: functional; procedure, shortened: as §3
Enterovirus [10] = test: Effect on plaque production by Human Rhinovirus serotype 15 (seven most common serotypes); assay type: functional; procedure, shortened: as §1
Enterovirus [11] = test: Effect on plaque production by Human Rhinovirus serotype 3; assay type: functional; procedure, shortened: as §1
Enterovirus [12] = test: Effect on plaque production by Human Rhinovirus serotype 49; assay type: functional; procedure, shortened: as §1
Enterovirus [13] = test: Effect on plaque production by Human Rhinovirus serotype 29; assay type: functional; procedure, shortened: as §1
Mus musculus [14] = test: Effect of compound on Poliovirus induced paralysis and death in mice when administered orally with dose 63 mg/kg.; assay type: functional; settings: route oral; procedure, shortened: as §3
rhinovirus A2 [15] = test: Minimum inhibitory concentration of compound in vitro against rhinovirus-2; assay type: functional, rhinovirus type-2; settings: Rhinovirus A; procedure, shortened: as §1
Enterovirus [16] = test: Effect on plaque production by Human Rhinovirus serotype 1A (seven most common serotypes); assay type: functional; procedure, shortened: as §1
Enterovirus [17] = test: Effect on plaque production by Human Rhinovirus serotype 13; assay type: functional; procedure, shortened: as §1
Enterovirus [18] = test: Effect on plaque production by Human Rhinovirus serotype 41; NA=Not active; assay type: functional, organism-based; procedure, shortened: as §1
Enterovirus [19] = test: Effect on plaque production by Human Rhinovirus serotype 75; assay type: functional; procedure, shortened: as §1
Enterovirus [20] = test: Effect on plaque production by Human Rhinovirus serotype 61; assay type: functional; procedure, shortened: as §1
Enterovirus [21] = test: Effect on plaque production by Human Rhinovirus serotype 4 (seven most common serotypes); NA=Not active; assay type: functional, organism-based; procedure, shortened: as §1
Mus musculus [22] = test: Effect of compound on number of survivors per 30 mice at nonmed mg/kg; assay type: functional; procedure, shortened: as §3
Mus musculus [23] = test: Effect of compound on number of survivors per 30 mice at dose 125 mg/kg; assay type: functional; procedure, shortened: as §3
Enterovirus [24] = test: Effect on plaque production by Human Rhinovirus serotype 39; assay type: functional; procedure, shortened: as §1
Enterovirus [25] = test: Effect on plaque production by Human Rhinovirus serotype 33; assay type: functional; procedure, shortened: as §1
Poliovirus 2 [26] = test: In vitro anti-picornavirus activity against Poliovirus type-2.; assay type: functional; settings: Enterovirus C
Enterovirus [27] = test: Effect on plaque production by Human Rhinovirus serotype 50; assay type: functional; procedure, shortened: as §1
Poliovirus 2 [28] = test: Minimum inhibitory concentration of compound in vitro against poliovirus-2; assay type: functional; settings: Enterovirus C
Procedure, shortened: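 Plaque-reduction assay on day-old HeLa (Ohio) monolayers at 90% confluence, infected with polio-2 at ca. 80 pfu/well. Adsorption was at least 1 h at 37 °C in 2% CO2. Cells were then overlaid in duplicate with drug in M-199/calf serum/agarose (Me2SO stock at 10 mg/mL, twofold dilutions) and held 3 days. Plaques were fixed with formaldehyde, stained with crystal violet and counted. MIC is the concentration giving 50% plaque reduction.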

Enterovirus [29] = test: Effect on plaque production by Human Rhinovirus serotype 31 (seven most common serotypes); assay type: functional; procedure, shortened: as §1
[30] = Maximum testable level of compound was evaluated; assay type: functional
Procedure, shortened: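 In the HeLa (Ohio) plaque-overlay system, Me2SO-solubilized compound was twofold serially diluted into the agarose overlay. Uninfected cell controls were run alongside and cells were stained with crystal violet after 3 days. The maximum testable level was taken as the concentration below which no cytotoxic effects were seen.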

Enterovirus [31] = test: Effect on plaque production by Human Rhinovirus serotype 86; assay type: functional; procedure, shortened: as §1
Enterovirus [32] = test: Effect on plaque production by Human Rhinovirus serotype 1B (seven most common serotypes); assay type: functional; procedure, shortened: as §1
Mus musculus [33] = test: Effect of compound on Poliovirus induced paralysis and death in mice when administered orally with placebo mg/kg.; assay type: functional; procedure, shortened: as §3
Enterovirus [34] = test: Effect on plaque production by Human Rhinovirus serotype 2; assay type: functional; procedure, shortened: as §1
Mus musculus [35] = test: Effect of compound on number of survivors per 30 mice at dose 63 mg/kg; assay type: functional; procedure, shortened: as §3
Mus musculus [36] = test: Effect of compound on Poliovirus induced paralysis and death in mice when administered orally with dose 250 mg/kg.; assay type: functional; settings: route oral; procedure, shortened: as §3
Mus musculus [37] = test: Effect of compound on Poliovirus induced paralysis and death in mice when administered orally with dose 125 mg/kg.; assay type: functional; settings: route oral; procedure, shortened: as §3
Enterovirus [38] = test: Effect on plaque production by Human Rhinovirus serotype 16; assay type: functional; procedure, shortened: as §1
Enterovirus [39] = test: Effect on plaque production by Human Rhinovirus serotype 21; assay type: functional; procedure, shortened: as §1
Echovirus E11 = test: Minimum inhibitory concentration of compound in vitro against echovirus-11; assay type: functional; settings: Enterovirus B; procedure, shortened: as §2
Enterovirus [40] = test: Effect on plaque production by Human Rhinovirus serotype 14; assay type: functional; procedure, shortened: as §1
Mus musculus [41] = test: Effect of compound on number of survivors per 30 mice at dose 31 mg/kg; assay type: functional; procedure, shortened: as §3
Mus musculus [42] = test: Effect of compound on Poliovirus induced paralysis and death in mice when administered orally with nonmed mg/kg.; assay type: functional; procedure, shortened: as §3
Enterovirus [43] = test: Effect on plaque production by Human Rhinovirus serotype 22; assay type: functional; procedure, shortened: as §1
Enterovirus [44] = test: Effect on plaque production by Human Rhinovirus serotype 72; NA=Not active; assay type: functional, organism-based; procedure, shortened: as §1

COc1ccc(OCCCCCCCc2cc(C)no2)c(Cl)c1
MIC (Enterovirus [1]): 0.33 µg/mL (≈ 0.977 µM)
MIC (Enterovirus [2]): 1.5 µg/mL (≈ 4.44 µM)
MIC (Poliovirus 3): 0.08 µg/mL (≈ 0.237 µM)
MIC (Echovirus E9): 0.15 µg/mL (≈ 0.444 µM)
MIC (Enterovirus [3]): 0.04 µg/mL (≈ 0.118 µM)
MIC (rhinovirus A2 [4]): 0.04 µg/mL (≈ 0.118 µM)
survival at 31 mg/kg (Mus musculus [5]): 53%
MIC (Enterovirus [6]): 5.8 µg/mL (≈ 17.2 µM)
Survivors (Mus musculus [7]): 7
MIC (Enterovirus [8]): 0.03 µg/mL (≈ 0.0888 µM)
Survivors (Mus musculus [9]): 28
MIC (Enterovirus [10]): 0.44 µg/mL (≈ 1.3 µM)
MIC (Enterovirus [11]): 0.5 µg/mL (≈ 1.48 µM)
MIC (Enterovirus [12]): 0.26 µg/mL (≈ 0.77 µM)
MIC (Enterovirus [13]): 3.1 µg/mL (≈ 9.18 µM)
survival at 63 mg/kg (Mus musculus [14]): 67%
MIC (rhinovirus A2 [15]): 0.04 µg/mL (≈ 0.118 µM)
MIC (Enterovirus [16]): 0.29 µg/mL (≈ 0.858 µM)
MIC (Enterovirus [17]): 1.9 µg/mL (≈ 5.62 µM)
MIC (Enterovirus [18]): inactive
MIC (Enterovirus [19]): 4.1 µg/mL (≈ 12.1 µM)
MIC (Enterovirus [20]): 0.09 µg/mL (≈ 0.266 µM)
MIC (Enterovirus [21]): inactive
Survivors (Mus musculus [22]): 7
Survivors (Mus musculus [23]): 22
MIC (Enterovirus [24]): 0.07 µg/mL (≈ 0.207 µM)
MIC (Enterovirus [25]): 0.05 µg/mL (≈ 0.148 µM)
MIC (Poliovirus 2 [26]): 0.05 µg/mL (≈ 0.148 µM)
MIC (Enterovirus [27]): 0.13 µg/mL (≈ 0.385 µM)
MIC (Poliovirus 2 [28]): 0.05 µg/mL (≈ 0.148 µM)
MIC (Enterovirus [29]): 0.53 µg/mL (≈ 1.57 µM)
MTL [30]: 12.5 µg/mL
MIC (Enterovirus [31]): 0.25 µg/mL (≈ 0.74 µM)
MIC (Enterovirus [32]): 0.37 µg/mL (≈ 1.1 µM)
Survival (Mus musculus [33]): 22%
MIC (Enterovirus [34]): 0.04 µg/mL (≈ 0.118 µM)
Survivors (Mus musculus [35]): 20
survival at 250 mg/kg (Mus musculus [36]): 93%
survival at 125 mg/kg (Mus musculus [37]): 73%
MIC (Enterovirus [38]): 0.04 µg/mL (≈ 0.118 µM)
MIC (Enterovirus [39]): 0.01 µg/mL (≈ 0.0296 µM)
MIC (Echovirus E11): 0.04 µg/mL (≈ 0.118 µM)
MIC (Enterovirus [40]): 1.35 µg/mL (≈ 4 µM)
Survivors (Mus musculus [41]): 16
Survival (Mus musculus [42]): 22%
MIC (Enterovirus [43]): 0.1 µg/mL (≈ 0.296 µM)
MIC (Enterovirus [44]): inactive
